# Assays:
# [1] = Mean resident time in jugular and femoral vein precannulated Sprague-Dawley rat at 1 mg/kg, iv by LC/MS/MS analysis; format: ADME, organism-based; parameters: dose 1 mg/kg, route intravenous; conditions: in vivo
# [2] = Oral bioavailability in jugular and femoral vein precannulated Sprague-Dawley rat plasma at 5 mg/kg by LC/MS/MS analysis; format: ADME, organism-based
# [3] = Volume of distribution at steady state in jugular and femoral vein precannulated Sprague-Dawley rat at 1 mg/kg, iv by LC/MS/MS analysis; format: ADME, organism-based; parameters: dose 1 mg/kg, route intravenous; conditions: in vivo, read-out: Vdss
# [4] = target: Sodium/hydrogen exchanger 1 (Homo sapiens, UniProt P19634); experiment: Inhibition of NHE1 in human HT-29 cells assessed as intracellular pH change after 30 mins; format: cell-based
# [5] = system: Rattus norvegicus; experiment: Clearance in jugular and femoral vein precannulated Sprague-Dawley rat at 1 mg/kg, iv by LC/MS/MS analysis relative to hepatic blood flow; format: ADME, organism-based, Liver; parameters: dose 1 mg/kg, route intravenous; conditions: in vivo
# [6] = target: Cytochrome P450 3A4 (Homo sapiens, UniProt P08684); experiment: Inhibition of CYP3A4 in human liver microsomes using 7-benzyloxy-4-(trifluoromethyl)-coumarin as substrate after 30 mins by LC/MS/MS analysis; format: ADME, Microsome
# [7] = target: Cytochrome P450 2D6 (Homo sapiens, UniProt P10635); experiment: Inhibition of CYP2D6 in human liver microsomes using 3-[2-(N,N-diethyl-N-methylamino)ethyl]-7- methoxy-4-methylcoumarin as substrate after 45 mins by LC/MS/MS analysis; format: ADME, Microsome
# [8] = target: Cytochrome P450 2C9 (Homo sapiens, UniProt P11712); experiment: Inhibition of CYP2C9 in human liver microsomes using 7-methoxy-4-(trifluoromethyl)-coumarin as substrate after 45 mins by LC/MS/MS analysis; format: ADME, Microsome
# [9] = Metabolic stability in rat liver microsomes at 1 uM up to 60 mins by LC/MS/MS analysis relative to hepatic blood flow; format: ADME, Microsome; conditions: read-out: Stability
# [10] = Permeability of the compound by PAMPA; format: ADME; conditions: read-out: permeability
# Procedure, shortened: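 Donor buffers were set to pH 5.0, 6.2 and 7.4 with NaOH, and ASB7.4 buffer was used as acceptor. Filters (0.45 pore, 125 μm thick) were lipid-coated. A 10 mM DMSO stock was diluted to 41.7 μM in donor buffer. The sandwich was incubated 4 h without stirring. Reference, donor and acceptor concentrations were read in duplicate by UV plate reader, and ratings were assigned from permeation velocity.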
# [11] = target: Cytochrome P450 2C19 (Homo sapiens, UniProt P33261); experiment: Inhibition of CYP2C19 in human liver microsomes using 7-ethoxy-3-cyanocoumarin as substrate after 45 mins by LC/MS/MS analysis; format: ADME, Microsome
# [12] = Metabolic stability in human liver microsomes at 1 uM up to 60 mins by LC/MS/MS analysis relative to hepatic blood flow; format: ADME, Microsome; conditions: read-out: Stability
# Sequence of Cytochrome P450 3A4 (P08684 whole entry): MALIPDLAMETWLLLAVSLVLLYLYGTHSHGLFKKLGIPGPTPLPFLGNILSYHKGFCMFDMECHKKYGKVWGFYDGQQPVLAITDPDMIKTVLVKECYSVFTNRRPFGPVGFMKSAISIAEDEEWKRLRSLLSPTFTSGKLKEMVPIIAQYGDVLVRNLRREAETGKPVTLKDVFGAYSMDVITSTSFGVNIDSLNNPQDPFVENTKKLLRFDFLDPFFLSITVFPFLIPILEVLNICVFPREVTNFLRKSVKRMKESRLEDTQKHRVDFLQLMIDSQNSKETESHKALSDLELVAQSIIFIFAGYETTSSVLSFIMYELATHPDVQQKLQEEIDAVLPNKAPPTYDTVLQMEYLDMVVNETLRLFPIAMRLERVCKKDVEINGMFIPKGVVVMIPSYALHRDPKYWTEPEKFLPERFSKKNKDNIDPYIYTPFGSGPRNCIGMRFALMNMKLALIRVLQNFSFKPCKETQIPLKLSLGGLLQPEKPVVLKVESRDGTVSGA
# Sequence of Sodium/hydrogen exchanger 1 (P19634 whole entry): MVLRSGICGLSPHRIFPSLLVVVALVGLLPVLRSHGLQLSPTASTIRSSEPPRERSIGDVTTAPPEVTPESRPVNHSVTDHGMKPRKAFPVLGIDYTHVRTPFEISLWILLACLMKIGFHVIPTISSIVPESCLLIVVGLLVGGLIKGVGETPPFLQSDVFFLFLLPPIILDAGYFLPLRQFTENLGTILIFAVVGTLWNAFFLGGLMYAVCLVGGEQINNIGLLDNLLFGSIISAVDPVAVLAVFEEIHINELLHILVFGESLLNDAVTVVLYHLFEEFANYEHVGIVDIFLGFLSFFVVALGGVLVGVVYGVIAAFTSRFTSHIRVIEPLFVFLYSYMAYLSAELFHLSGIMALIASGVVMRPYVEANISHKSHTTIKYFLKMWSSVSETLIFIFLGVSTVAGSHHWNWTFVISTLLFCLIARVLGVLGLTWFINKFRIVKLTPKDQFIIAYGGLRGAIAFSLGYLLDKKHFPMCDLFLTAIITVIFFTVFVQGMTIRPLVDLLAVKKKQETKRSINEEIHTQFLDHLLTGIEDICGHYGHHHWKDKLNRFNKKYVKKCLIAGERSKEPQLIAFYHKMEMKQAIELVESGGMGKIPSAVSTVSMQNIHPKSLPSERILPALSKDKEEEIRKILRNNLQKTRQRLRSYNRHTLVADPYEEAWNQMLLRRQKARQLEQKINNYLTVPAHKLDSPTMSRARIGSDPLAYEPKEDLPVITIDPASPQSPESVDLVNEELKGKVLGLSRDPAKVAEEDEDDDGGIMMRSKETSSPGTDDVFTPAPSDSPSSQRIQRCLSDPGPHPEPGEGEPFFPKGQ
# Sequence of Cytochrome P450 2C19 (P33261 whole entry): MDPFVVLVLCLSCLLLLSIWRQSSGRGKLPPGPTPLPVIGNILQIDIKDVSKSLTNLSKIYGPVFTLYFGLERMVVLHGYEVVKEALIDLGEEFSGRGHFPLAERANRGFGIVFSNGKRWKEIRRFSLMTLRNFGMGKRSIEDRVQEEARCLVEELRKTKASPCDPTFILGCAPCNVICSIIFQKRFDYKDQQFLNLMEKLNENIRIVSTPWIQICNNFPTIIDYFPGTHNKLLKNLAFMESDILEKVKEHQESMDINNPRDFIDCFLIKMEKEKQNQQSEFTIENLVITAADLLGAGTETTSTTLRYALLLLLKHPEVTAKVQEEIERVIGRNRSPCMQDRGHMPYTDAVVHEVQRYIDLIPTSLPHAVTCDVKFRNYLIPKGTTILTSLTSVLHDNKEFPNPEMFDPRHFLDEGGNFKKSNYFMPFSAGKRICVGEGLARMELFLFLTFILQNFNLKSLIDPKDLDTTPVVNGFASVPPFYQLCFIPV
# Sequence of Cytochrome P450 2D6 (P10635 whole entry): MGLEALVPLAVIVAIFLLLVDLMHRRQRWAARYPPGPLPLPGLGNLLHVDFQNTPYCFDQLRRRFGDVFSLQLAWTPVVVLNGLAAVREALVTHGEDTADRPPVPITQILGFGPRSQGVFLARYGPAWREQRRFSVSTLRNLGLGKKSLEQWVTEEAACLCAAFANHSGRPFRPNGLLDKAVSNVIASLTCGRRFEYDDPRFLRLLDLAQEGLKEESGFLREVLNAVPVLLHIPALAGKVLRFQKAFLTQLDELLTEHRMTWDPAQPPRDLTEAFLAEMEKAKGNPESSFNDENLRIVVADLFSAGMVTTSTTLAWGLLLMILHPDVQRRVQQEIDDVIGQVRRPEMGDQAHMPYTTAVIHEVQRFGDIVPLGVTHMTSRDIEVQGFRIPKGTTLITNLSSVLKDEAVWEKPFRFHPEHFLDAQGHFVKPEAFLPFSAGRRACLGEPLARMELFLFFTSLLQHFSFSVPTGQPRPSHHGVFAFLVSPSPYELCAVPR
# Sequence of Cytochrome P450 2C9 (P11712 whole entry): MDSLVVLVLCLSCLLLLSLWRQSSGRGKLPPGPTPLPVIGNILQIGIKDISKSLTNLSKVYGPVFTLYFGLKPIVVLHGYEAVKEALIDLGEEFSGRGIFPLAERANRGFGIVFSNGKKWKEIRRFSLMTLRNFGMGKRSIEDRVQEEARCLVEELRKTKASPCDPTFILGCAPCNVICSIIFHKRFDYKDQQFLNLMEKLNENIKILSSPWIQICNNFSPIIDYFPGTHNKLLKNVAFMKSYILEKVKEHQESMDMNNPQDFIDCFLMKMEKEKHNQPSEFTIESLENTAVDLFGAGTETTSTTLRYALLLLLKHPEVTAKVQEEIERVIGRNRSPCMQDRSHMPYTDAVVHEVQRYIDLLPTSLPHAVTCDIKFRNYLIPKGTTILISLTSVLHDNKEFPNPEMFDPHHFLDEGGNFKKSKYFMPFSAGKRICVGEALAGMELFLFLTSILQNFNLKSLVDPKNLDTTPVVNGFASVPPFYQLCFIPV
smiles,measurement,setting,value
CC(=O)N1CCC(c2cc(C)c(C(=O)NC(=N)N)cc2S(C)(=O)=O)CC1,MRT,[1],21.6 min
same,bioavailability,[2],4%
same,Vd,[3],1 L/kg
same,IC50,[4],0.015 µM
same,CL,[5],47%
N=C(N)NC(=O)c1ccc(C2CCN(C(=O)C3CC3)CC2)c(C(F)(F)F)c1,IC50,[6],16 µM
same,IC50,[7],17 µM
same,IC50,[8],6 µM
same,"hepatic extraction ratio at 1 h, 1 µM",[9],< 0.056
same,Papp,[10],≥ 2 ×10⁻⁶ cm/s
same,IC50,[11],5 µM
same,"hepatic extraction ratio at 1 h, 1 µM",[12],< 0.11
N=C(N)NC(=O)c1ccc(C2CCN(C(=O)c3ccc[nH]3)CC2)c(C(F)(F)F)c1,IC50,[4],0.045 µM
N#Cc1ccccc1C(=O)N1CCC(c2ccc(C(=O)NC(=N)N)cc2C(F)(F)F)CC1,IC50,[6],> 30 µM
same,IC50,[7],10 µM
same,IC50,[4],0.061 µM
same,IC50,[8],4 µM
same,"hepatic extraction ratio at 1 h, 1 µM",[9],< 0.06
same,Papp,[10],≥ 2 ×10⁻⁶ cm/s
same,IC50,[11],16 µM
same,"hepatic extraction ratio at 1 h, 1 µM",[12],0.4
CNC(=O)c1ccc(C(=O)N2CCC(c3ccc(C(=O)NC(=N)N)cc3C(F)(F)F)CC2)cc1,IC50,[4],0.052 µM
same,Papp,[10],< 2 ×10⁻⁶ cm/s
N=C(N)NC(=O)c1ccc(C2CCN(C(=O)c3ccc(S(N)(=O)=O)cc3)CC2)c(C(F)(F)F)c1,IC50,[6],24 µM
same,IC50,[7],> 30 µM
same,IC50,[4],0.014 µM
same,IC50,[8],16 µM
same,"hepatic extraction ratio at 1 h, 1 µM",[9],0.07
same,Papp,[10],< 2 ×10⁻⁶ cm/s
same,IC50,[11],> 30 µM
same,"hepatic extraction ratio at 1 h, 1 µM",[12],0.24
N=C(N)NC(=O)c1ccc(C2CCN(C(=O)c3ccccn3)CC2)c(C(F)(F)F)c1,IC50,[6],> 30 µM
same,IC50,[7],27 µM
same,IC50,[4],0.018 µM
same,IC50,[8],3 µM
same,"hepatic extraction ratio at 1 h, 1 µM",[9],< 0.06
same,Papp,[10],≥ 2 ×10⁻⁶ cm/s
same,IC50,[11],26 µM
same,"hepatic extraction ratio at 1 h, 1 µM",[12],0.49
N=C(N)NC(=O)c1ccc(C2CCN(C(=O)c3ccc(C(F)(F)F)cc3)CC2)c(C(F)(F)F)c1,IC50,[4],0.32 µM
COc1cc(C2CCN(C(C)=O)CC2)c(C(F)(F)F)cc1C(=O)NC(=N)N,IC50,[4],0.019 µM
N=C(N)NC(=O)c1ccc(C2CCN(C(=O)c3cccc(-c4cnco4)c3)CC2)c(C(F)(F)F)c1,IC50,[4],0.033 µM
CC(C)c1ccc(C(=O)NC(=N)N)cc1S(C)(=O)=O [CARIPORIDE],MRT,[1],24 min
same,bioavailability,[2],37%
same,Vd,[3],1.3 L/kg
same,CL,[5],82%
N=C(N)NC(=O)c1ccc(C2CCN(C(=O)c3ccc(-c4cnco4)cc3)CC2)c(C(F)(F)F)c1,IC50,[4],0.102 µM
CN(C)S(=O)(=O)c1ccc(C(=O)N2CCC(c3ccc(C(=O)NC(=N)N)cc3C(F)(F)F)CC2)cc1,Papp,[10],≥ 2 ×10⁻⁶ cm/s
N=C(N)NC(=O)c1ccc(C2CCN(C(=O)c3ccc(C(N)=O)cc3)CC2)c(C(F)(F)F)c1,IC50,[6],24.5 µM
same,IC50,[7],12 µM
same,IC50,[4],0.026 µM
same,IC50,[8],4 µM
same,"hepatic extraction ratio at 1 h, 1 µM",[9],< 0.056
same,Papp,[10],< 2 ×10⁻⁶ cm/s
same,IC50,[11],28 µM
same,"hepatic extraction ratio at 1 h, 1 µM",[12],0.24
Cc1cc(-n2cccc2)c(S(C)(=O)=O)cc1C(=O)NC(=N)N [ENIPORIDE],MRT,[1],24 min
same,bioavailability,[2],65%
same,Vd,[3],0.5 L/kg
same,CL,[5],28%
CS(=O)(=O)c1cccc(C(=O)N2CCC(c3ccc(C(=O)NC(=N)N)cc3C(F)(F)F)CC2)c1,IC50,[6],> 30 µM
same,IC50,[7],> 30 µM
same,IC50,[4],0.06 µM
same,IC50,[8],> 30 µM
same,"hepatic extraction ratio at 1 h, 1 µM",[9],0.14
same,Papp,[10],< 2 ×10⁻⁶ cm/s
same,IC50,[11],> 30 µM
same,"hepatic extraction ratio at 1 h, 1 µM",[12],0.15
N=C(N)NC(=O)c1ccc(C2CCN(C(=O)c3ccc(O)cc3)CC2)c(C(F)(F)F)c1,IC50,[4],0.021 µM
same,"hepatic extraction ratio at 1 h, 1 µM",[9],0.11
same,Papp,[10],< 2 ×10⁻⁶ cm/s
same,"hepatic extraction ratio at 1 h, 1 µM",[12],0.27
CC(C)CC(=O)N1CCC(c2ccc(C(=O)NC(=N)N)cc2C(F)(F)F)CC1,IC50,[4],0.047 µM
CS(=O)(=O)c1ccc(C(=O)N2CCC(c3ccc(C(=O)NC(=N)N)cc3C(F)(F)F)CC2)cc1,bioavailability,[2],15%
same,IC50,[7],> 30 µM
same,IC50,[4],0.015 µM
same,CL,[5],66%
same,IC50,[8],> 30 µM
same,Papp,[10],< 2 ×10⁻⁶ cm/s
same,IC50,[11],> 30 µM
N=C(N)NC(=O)c1ccc(C2CCN(C(=O)c3cccnc3)CC2)c(C(F)(F)F)c1,IC50,[6],> 30 µM
same,IC50,[7],> 30 µM
same,IC50,[4],0.018 µM
same,IC50,[8],13 µM
same,"hepatic extraction ratio at 1 h, 1 µM",[9],< 0.06
same,Papp,[10],< 2 ×10⁻⁶ cm/s
same,IC50,[11],> 30 µM
same,"hepatic extraction ratio at 1 h, 1 µM",[12],0.33
N=C(N)NC(=O)c1ccc(C2CCN(C(=O)c3ccccc3)CC2)c(C(F)(F)F)c1,IC50,[6],> 30 µM
same,IC50,[7],> 30 µM
same,IC50,[4],0.068 µM
same,IC50,[8],7 µM
same,"hepatic extraction ratio at 1 h, 1 µM",[9],0.46
same,Papp,[10],≥ 2 ×10⁻⁶ cm/s
same,IC50,[11],5 µM
same,"hepatic extraction ratio at 1 h, 1 µM",[12],0.67
N=C(N)NC(=O)c1ccc(C2CCN(C(=O)c3ccccc3Cl)CC2)c(C(F)(F)F)c1,IC50,[4],0.108 µM

# From ChEMBL document CHEMBL2169836 (J Med Chem, 2012)
